# Results taken from ChEMBL document CHEMBL5724801, “EUbOPEN Chemogenomics Library - Multiplex” (2024).
# Values joined by “and” are separate entries in the source; they are usually repeats but may differ in a detail not shown here. Equal entries are not always repeated.
# System: U2OS
# Assay: Multiplex assay against U2OS
# Assay type: toxicity, cell-based
# Settings: human
# In short: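 Cells were classed with CellPathfinder machine-learning gating, first as Hoechst high-intensity objects or normal cells, then (normal cells) as healthy, pyknosed or fragmented nuclei, and finally (pyknosed cells) as mitotic or apoptotic. Staining of live cells at seeding used Hoechst33342, BioTracker Green Microtubule Cytoskeleton Dye, MitoTracker Red and Annexin V Alexa Fluor 680, with imaging on a CQ1 microscope at 37°C and 5% CO2 after compound addition. Tubulin, mitochondrial-mass and membrane-permeability phenotypes are per cents of healthy-nucleus cells.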
# [1] = 12 h, 1 µM, compound concentration 1 uM
# [2] = 12 h, 10 µM, compound concentration 10 uM
# [3] = 24 h, 1 µM, compound concentration 1 uM
# [4] = 24 h, 10 µM, compound concentration 10 uM
# [5] = 48 h, 1 µM, compound concentration 1 uM
# [6] = 48 h, 10 µM, compound concentration 10 uM
compound,measurement,setting,value
S=c1[nH]nc(-c2cccs2)n1-c1ccccc1,Population Apoptotic (%),[1],50% and 31.82%
same,Population Fragmented Nuclei (%),[1],2.88% and 1.49%
same,Population Healthy Nuclei (%),[1],87.7% and 82.09%
same,Population Hoechst High Intensity Objects (%),[1],0%
same,Population Membrane Permeable-Phenotype (%),[1],0% and 3.64%
same,Population Mitochondria Different-Phenotype (%),[1],0.3% and 2.73%
same,Population Mitotic Cells (%),[1],50% and 68.18%
same,Population Normal (%),[1],100%
same,Population Pyknosed Nuclei (%),[1],9.42% and 16.42%
same,Population Tubulin-Different-Phenotype (%),[1],0.3% and 0%
same,Total Cell Count,[1],382 and 134
same,Population Apoptotic (%),[2],41.82% and 31.25%
same,Population Fragmented Nuclei (%),[2],1.86% and 4.61%
same,Population Healthy Nuclei (%),[2],83.55% and 84.87%
same,Population Hoechst High Intensity Objects (%),[2],0%
same,Population Membrane Permeable-Phenotype (%),[2],0.32% and 5.43%
same,Population Mitochondria Different-Phenotype (%),[2],0.32% and 5.43%
same,Population Mitotic Cells (%),[2],58.18% and 68.75%
same,Population Normal (%),[2],100%
same,Population Pyknosed Nuclei (%),[2],14.59% and 10.53%
same,Population Tubulin-Different-Phenotype (%),[2],0.63% and 0%
same,Total Cell Count,[2],377 and 152
same,Population Apoptotic (%),[3],38.78% and 38.46%
same,Population Fragmented Nuclei (%),[3],1.97% and 1.6%
same,Population Healthy Nuclei (%),[3],88.36% and 84.57%
same,Population Hoechst High Intensity Objects (%),[3],0.2% and 0%
same,Population Membrane Permeable-Phenotype (%),[3],0.22% and 3.14%
same,Population Mitochondria Different-Phenotype (%),[3],0.22% and 3.14%
same,Population Mitotic Cells (%),[3],61.22% and 61.54%
same,Population Normal (%),[3],99.8% and 100%
same,Population Pyknosed Nuclei (%),[3],9.66% and 13.83%
same,Population Tubulin-Different-Phenotype (%),[3],0.89% and 0%
same,Total Cell Count,[3],508 and 188
same,Population Apoptotic (%),[4],38.46% and 40%
same,Population Fragmented Nuclei (%),[4],2.57% and 1.6%
same,Population Healthy Nuclei (%),[4],87.15% and 87.77%
same,Population Hoechst High Intensity Objects (%),[4],0%
same,Population Membrane Permeable-Phenotype (%),[4],0.91% and 5.45%
same,Population Mitochondria Different-Phenotype (%),[4],0.23% and 3.03%
same,Population Mitotic Cells (%),[4],61.54% and 60%
same,Population Normal (%),[4],100%
same,Population Pyknosed Nuclei (%),[4],10.28% and 10.64%
same,Population Tubulin-Different-Phenotype (%),[4],0.91% and 1.21%
same,Total Cell Count,[4],506 and 188
same,Population Apoptotic (%),[5],48.15% and 60%
same,Population Fragmented Nuclei (%),[5],1.9% and 2.52%
same,Population Healthy Nuclei (%),[5],90.4% and 84.91%
same,Population Hoechst High Intensity Objects (%),[5],0.09% and 0%
same,Population Membrane Permeable-Phenotype (%),[5],0.84% and 0.74%
same,Population Mitochondria Different-Phenotype (%),[5],0% and 3.7%
same,Population Mitotic Cells (%),[5],51.85% and 40%
same,Population Normal (%),[5],99.91% and 100%
same,Population Pyknosed Nuclei (%),[5],7.7% and 12.58%
same,Population Tubulin-Different-Phenotype (%),[5],0.63% and 0%
same,Population Apoptotic (%),[6],25.3% and 58.62%
same,Population Fragmented Nuclei (%),[6],3.4% and 3.18%
same,Population Healthy Nuclei (%),[6],88.05% and 87.58%
same,Population Hoechst High Intensity Objects (%),[6],0%
same,Population Membrane Permeable-Phenotype (%),[6],1.29% and 2.18%
same,Population Mitochondria Different-Phenotype (%),[6],0.12% and 3.27%
same,Population Mitotic Cells (%),[6],74.7% and 41.38%
same,Population Normal (%),[6],100%
same,Population Pyknosed Nuclei (%),[6],8.55% and 9.24%
same,Population Tubulin-Different-Phenotype (%),[6],0.94% and 0%
Cl.Cl.N#Cc1ccc(O[C@@H]2c3ccccc3C[C@H]2N2CCC[C@@H](N)C2)c(Cl)c1,Population Apoptotic (%),[1],27.27% and 23.68%
same,Population Fragmented Nuclei (%),[1],3.65% and 1.32%
same,Population Healthy Nuclei (%),[1],79.64% and 73.51%
same,Population Hoechst High Intensity Objects (%),[1],0%
same,Population Membrane Permeable-Phenotype (%),[1],24.05% and 54.05%
same,Population Mitotic Cells (%),[1],72.73% and 76.32%
same,Population Normal (%),[1],100%
same,Population Pyknosed Nuclei (%),[1],16.72% and 25.17%
same,Population Tubulin-Different-Phenotype (%),[1],57.25% and 71.17%
same,Total Cell Count,[1],329 and 151
same,Population Apoptotic (%),[2],46.21% and 25.32%
same,Population Fragmented Nuclei (%),[2],4.14% and 2.88%
same,Population Healthy Nuclei (%),[2],56.8% and 40.29%
same,Population Hoechst High Intensity Objects (%),[2],0%
same,Population Membrane Permeable-Phenotype (%),[2],11.98% and 32.14%
same,Population Mitochondria Different-Phenotype (%),[2],63.54% and 89.29%
same,Population Mitotic Cells (%),[2],53.79% and 74.68%
same,Population Normal (%),[2],100%
same,Population Pyknosed Nuclei (%),[2],39.05% and 56.83%
same,Population Tubulin-Different-Phenotype (%),[2],88.02% and 89.29%
same,Total Cell Count,[2],338 and 139
same,Population Apoptotic (%),[3],47.5% and 39.47%
same,Population Fragmented Nuclei (%),[3],2.74% and 2.58%
same,Population Healthy Nuclei (%),[3],77.31% and 72.9%
same,Population Hoechst High Intensity Objects (%),[3],0%
same,Population Membrane Permeable-Phenotype (%),[3],19.35% and 35.4%
same,Population Mitotic Cells (%),[3],52.5% and 60.53%
same,Population Normal (%),[3],100%
same,Population Pyknosed Nuclei (%),[3],19.95% and 24.52%
same,Population Tubulin-Different-Phenotype (%),[3],32.58% and 69.03%
same,Total Cell Count,[3],401 and 155
same,Population Apoptotic (%),[4],64.9% and 68.09%
same,Population Fragmented Nuclei (%),[4],3.82% and 4.96%
same,Population Healthy Nuclei (%),[4],51.76% and 28.37%
same,Population Hoechst High Intensity Objects (%),[4],0%
same,Population Membrane Permeable-Phenotype (%),[4],9.09% and 12.5%
same,Population Mitochondria Different-Phenotype (%),[4],73.3% and 92.5%
same,Population Mitotic Cells (%),[4],35.1% and 31.91%
same,Population Normal (%),[4],100%
same,Population Pyknosed Nuclei (%),[4],44.41% and 66.67%
same,Population Tubulin-Different-Phenotype (%),[4],88.64% and 90%
same,Total Cell Count,[4],340 and 141
same,Population Apoptotic (%),[5],60.55% and 72.41%
same,Population Fragmented Nuclei (%),[5],2.44% and 3.43%
same,Population Healthy Nuclei (%),[5],79.8% and 63.43%
same,Population Hoechst High Intensity Objects (%),[5],0%
same,Population Mitotic Cells (%),[5],39.45% and 27.59%
same,Population Normal (%),[5],100%
same,Population Pyknosed Nuclei (%),[5],17.75% and 33.14%
same,Population Apoptotic (%),[6],73.29% and 91.21%
same,Population Fragmented Nuclei (%),[6],7.46% and 4.9%
same,Population Healthy Nuclei (%),[6],56.22% and 31.47%
same,Population Hoechst High Intensity Objects (%),[6],0% and 0.69%
same,Population Membrane Permeable-Phenotype (%),[6],5.75% and 15.56%
same,Population Mitochondria Different-Phenotype (%),[6],52.21% and 86.67%
same,Population Normal (%),[6],100% and 99.31%
same,Population Pyknosed Nuclei (%),[6],36.32% and 63.64%
same,Population Tubulin-Different-Phenotype (%),[6],66.37% and 84.44%
same,Total Cell Count,[6],402 and 144
COc1cc2ncnc(Nc3ccc(Oc4ccccc4)cc3C)c2cc1OC.Cl,Population Apoptotic (%),[1],43.18% and 56.25%
same,Population Fragmented Nuclei (%),[1],1.46% and 3.77%
same,Population Healthy Nuclei (%),[1],89.4% and 86.16%
same,Population Hoechst High Intensity Objects (%),[1],0%
same,Population Membrane Permeable-Phenotype (%),[1],0.23% and 2.92%
same,Population Mitochondria Different-Phenotype (%),[1],0.47% and 9.49%
same,Population Mitotic Cells (%),[1],56.82% and 43.75%
same,Population Normal (%),[1],100%
same,Population Pyknosed Nuclei (%),[1],9.15% and 10.06%
same,Population Tubulin-Different-Phenotype (%),[1],0.47% and 0.73%
same,Population Apoptotic (%),[2],37.93% and 21.21%
same,Population Fragmented Nuclei (%),[2],2.47% and 2.03%
same,Population Healthy Nuclei (%),[2],81.64% and 75.68%
same,Population Hoechst High Intensity Objects (%),[2],0.27% and 0%
same,Population Membrane Permeable-Phenotype (%),[2],11.74% and 10.71%
same,Population Mitotic Cells (%),[2],62.07% and 78.79%
same,Population Normal (%),[2],99.73% and 100%
same,Population Pyknosed Nuclei (%),[2],15.89% and 22.3%
same,Population Tubulin-Different-Phenotype (%),[2],14.09% and 5.36%
same,Total Cell Count,[2],366 and 148
same,Population Apoptotic (%),[3],41.67% and 39.13%
same,Population Fragmented Nuclei (%),[3],2.08% and 5.24%
same,Population Healthy Nuclei (%),[3],88.99% and 83.81%
same,Population Hoechst High Intensity Objects (%),[3],0%
same,Population Membrane Permeable-Phenotype (%),[3],0.67% and 2.84%
same,Population Mitochondria Different-Phenotype (%),[3],0.67% and 6.25%
same,Population Mitotic Cells (%),[3],58.33% and 60.87%
same,Population Normal (%),[3],100%
same,Population Pyknosed Nuclei (%),[3],8.93% and 10.95%
same,Population Tubulin-Different-Phenotype (%),[3],0.67% and 1.7%
same,Population Apoptotic (%),[4],64.1% and 26.19%
same,Population Fragmented Nuclei (%),[4],3.39% and 3.61%
same,Population Healthy Nuclei (%),[4],79.01% and 71.08%
same,Population Hoechst High Intensity Objects (%),[4],0%
same,Population Membrane Permeable-Phenotype (%),[4],8.57% and 6.78%
same,Population Mitotic Cells (%),[4],35.9% and 73.81%
same,Population Normal (%),[4],100%
same,Population Pyknosed Nuclei (%),[4],17.61% and 25.3%
same,Population Tubulin-Different-Phenotype (%),[4],10.29% and 10.17%
same,Total Cell Count,[4],443 and 166
same,Population Apoptotic (%),[5],42.28% and 50%
same,Population Fragmented Nuclei (%),[5],3.36% and 3.22%
same,Population Healthy Nuclei (%),[5],87.01% and 84.5%
same,Population Hoechst High Intensity Objects (%),[5],0%
same,Population Membrane Permeable-Phenotype (%),[5],0.54% and 2.42%
same,Population Mitochondria Different-Phenotype (%),[5],0% and 6.23%
same,Population Mitotic Cells (%),[5],57.72% and 50%
same,Population Normal (%),[5],100%
same,Population Pyknosed Nuclei (%),[5],9.62% and 12.28%
same,Population Tubulin-Different-Phenotype (%),[5],0.63% and 1.38%
same,Population Apoptotic (%),[6],65.09% and 50%
same,Population Fragmented Nuclei (%),[6],6.98% and 4.76%
same,Population Healthy Nuclei (%),[6],79.05% and 76.19%
same,Population Hoechst High Intensity Objects (%),[6],0%
same,Population Membrane Permeable-Phenotype (%),[6],4.33% and 8.52%
same,Population Mitotic Cells (%),[6],34.91% and 50%
same,Population Normal (%),[6],100%
same,Population Pyknosed Nuclei (%),[6],13.97% and 19.05%
same,Population Tubulin-Different-Phenotype (%),[6],10.17% and 11.93%
